Laboratory results published in publication PMC4515784 (Journal of Medicinal Chemistry, 2015).

Key:
hSERT = hSERT (Homo sapiens, UniProt P31645); format: cell-based
HA-hSERT = HA-hSERT (Homo sapiens, UniProt P31645); assay: hSERT photoaffinity labeling in HA-hSERT LLCPK1 cells; format: binding
[1] = Reversed-phase HPLC relative lipophilicity; format: physicochemical; conditions: C-18 column, 45% MeOH/CH3CN (1:1) and 55% water with Et3N and HOAc, 3.0 mL/min
Method in brief: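 Waters C-18 Nova-Pak column (8 × 100 mm, 6 μm, radial compression). Organic phase MeOH/CH3CN 1:1 v/v; aqueous phase contained Et3N (2.1% v/v) and HOAc (2.8% v/v). Isocratic 45% organic/55% aqueous at 3.0 mL/min, with one analogue run at 42%/58%. Retention time and k′ recorded for radioiodinated products, matched to nonradioactive standards by coelution.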

Sequence of hSERT (P31645 whole entry): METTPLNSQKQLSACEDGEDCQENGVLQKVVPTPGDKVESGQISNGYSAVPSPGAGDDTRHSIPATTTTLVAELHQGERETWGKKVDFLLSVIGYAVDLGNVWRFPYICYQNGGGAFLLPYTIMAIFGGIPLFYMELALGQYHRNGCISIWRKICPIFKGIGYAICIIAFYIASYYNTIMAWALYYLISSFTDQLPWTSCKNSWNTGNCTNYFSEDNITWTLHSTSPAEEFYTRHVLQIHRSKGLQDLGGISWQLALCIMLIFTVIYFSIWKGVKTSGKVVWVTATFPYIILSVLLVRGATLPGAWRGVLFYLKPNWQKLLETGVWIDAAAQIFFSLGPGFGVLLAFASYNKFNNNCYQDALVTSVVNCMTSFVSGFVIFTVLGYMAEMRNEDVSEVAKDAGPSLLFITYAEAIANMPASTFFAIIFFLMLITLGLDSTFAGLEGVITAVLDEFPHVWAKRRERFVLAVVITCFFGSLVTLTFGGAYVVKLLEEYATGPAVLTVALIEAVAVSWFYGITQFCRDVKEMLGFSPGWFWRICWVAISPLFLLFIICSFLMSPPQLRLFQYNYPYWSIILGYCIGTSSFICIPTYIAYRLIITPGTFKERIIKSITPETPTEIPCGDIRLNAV
Sequence of HA-hSERT (P31645 whole entry): as above

| SMILES | Reduction in WT hSERT affinity compared to (S)-citalopram (hSERT) | Irreversible (covalent) labeling of hSERT upon photoactivation (HA-hSERT) | Capacity factor k′ (relative lipophilicity) [1] | Effect of (S)-citalopram preincubation on irreversible hSERT labeling (in words) (HA-hSERT) |
| --- | --- | --- | --- | --- |
| CN(C)CCC[C@@]1(c2ccc(F)cc2)OCc2cc(CNC(=O)CCc3ccc(N=[N+]=[N-])c(I)c3)ccc21 [compound 22, (S)-3-(4-Azido-3-iodophenyl)-N-((1-(3-(dimethylamino)propyl)-1-(4-fluorophenyl)-1,3-dihydroisobenzofuran-5-yl)methyl)propanamide] | 17 fold | – | – | – |
| CN(C)CCC[C@@]1(c2ccc(F)cc2)OCc2cc(CNC(=O)c3ccc(N=[N+]=[N-])c(I)c3)ccc21 [compound 26, (S)-4-Azido-N-((1-(3-(dimethylamino)propyl)-1-(4-fluorophenyl)-1,3-dihydroisobenzofuran-5-yl)methyl)-3-iodobenzamide] | 11 fold | – | – | – |
| CN(CCC[C@@]1(c2ccc(F)cc2)OCc2cc(C#N)ccc21)CCc1ccc(N=[N+]=[N-])c(I)c1 [compound 15, (S)-1-(3-((4-Azido-3-iodophenethyl)(methyl)amino)propyl)-1-(4-fluorophenyl)-1,3-dihydroisobenzofuran-5-carbonitrile] | 100 fold | – | – | – |
| CN(CCC[C@@]1(c2ccc(F)cc2)OCc2cc(C#N)ccc21)CCc1ccc(N=[N+]=[N-])c([125I])c1 [[^125I]15, (S)-1-(3-((4-Azido-3-[^125I]-iodophenethyl)(methyl)amino)propyl)-1-(4-fluorophenyl)-1,3-dihydroisobenzofuran-5-carbonitrile] | – | covalently label | 18.3 | – |
| CN(C)CCC[C@@]1(c2ccc(F)cc2)OCc2cc(CNC(=O)CCc3ccc(N=[N+]=[N-])c([125I])c3)ccc21 [[^125I]22, (S)-3-(4-Azido-3-[^125I]-iodophenyl)-N-((1-(3-(dimethylamino)propyl)-1-(4-fluorophenyl)-1,3-dihydroisobenzofuran-5-yl)methyl)propanamide] | – | covalently label | 10.4 | completely eliminated |
| CN(C)CCC[C@@]1(c2ccc(F)cc2)OCc2cc(CNC(=O)c3ccc(N=[N+]=[N-])c([125I])c3)ccc21 [[^125I]26, (S)-4-Azido-N-((1-(3-(dimethylamino)propyl)-1-(4-fluorophenyl)-1,3-dihydroisobenzofuran-5-yl)methyl)-3-[^125I]-iodobenzamide] | – | covalently label | 10.6 | completely eliminated |
